Data reported in ChEMBL document CHEMBL1145980, “Molecular modeling calculations of HIV-1 reverse transcriptase nonnucleoside inhibitors: correlation of binding energy with biological activity for novel 2-aryl-substituted benzimidazole analogues” (J Med Chem, 2003).

molecular target: Human immunodeficiency virus type 1 reverse transcriptase (Human immunodeficiency virus 1, UniProt Q72547); experiment: Inhibition of HIV-1 reverse transcriptase.
In short: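 Antiviral activity measured in cells infected with the HIV-1-based vector pNLNgoMI/R-E. The vector expresses the murine cell-surface marker gene hsa from the nef reading frame, so vector-infected cells can be identified by that marker. Results are reported as EC50.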

`Fc1cccc(F)c1Cn1c(-c2c(F)cccc2F)nc2c(Cl)cccc21` and `Cc1cccc2c1nc(-c1c(F)cccc1F)n2Cc1c(F)cccc1F` are within 1.5-fold of each other in EC50: 0.4 µM for the first, 0.44 µM for the second.

`NC(=O)c1cccc2c1nc(-c1c(F)cccc1F)n2Cc1c(F)cccc1F` and `Nc1cccc2c1nc(-c1c(F)cccc1F)n2Cc1c(F)cccc1F` are within 1.5-fold of each other in EC50: 0.37 µM for the first, 0.53 µM for the second.

First: OCc1cccc2c1nc(-c1c(F)cccc1F)n2Cc1c(F)cccc1F
Second: Fc1cccc(F)c1Cn1c(-c2c(F)cccc2F)nc2c(CCl)cccc21
The EC50 of the first is 3.2-fold lower: 0.05 µM for the first, 0.16 µM for the second.

Going from `COc1cccc2c1nc(-c1c(F)cccc1F)n2Cc1c(F)cccc1F` to `Fc1cccc(F)c1Cn1c(-c2c(F)cccc2F)nc2c(Br)cccc21`, the EC50 rises from 0.08 µM to 0.37 µM (4.6-fold). The first is the more potent here.

`CNc1cccc2c1nc(-c1c(F)cccc1F)n2Cc1c(F)cccc1F` and `CC(=O)Nc1cccc2c1nc(-c1c(F)cccc1F)n2Cc1c(F)cccc1F` are within 1.5-fold of each other in EC50: 2.4 µM for the first, 1.65 µM for the second.

Going from `CCc1cccc2c1nc(-c1c(F)cccc1F)n2Cc1c(F)cccc1F` to `NCc1cccc2c1nc(-c1c(F)cccc1F)n2Cc1c(F)cccc1F`, the EC50 rises from 0.82 µM to 1.36 µM (1.7-fold). The first is the more potent here.

`N#CCc1cccc2c1nc(-c1c(F)cccc1F)n2Cc1c(F)cccc1F` and `[N-]=[N+]=NCc1cccc2c1nc(-c1c(F)cccc1F)n2Cc1c(F)cccc1F` are within 1.5-fold of each other in EC50: 0.06 µM for the first, 0.045 µM for the second.

Going from `Fc1cccc(F)c1Cn1c(-c2ccccc2)nc2ccccc21` to `Fc1cccc(F)c1Cn1c(-c2c(F)cccc2F)nc2ccccc21`, the EC50 falls from 6.06 µM to 1.7 µM (3.6-fold).

Going from `CC(=O)OCc1cccc2c1nc(-c1c(F)cccc1F)n2Cc1c(F)cccc1F` to `CC(=O)N(C)c1cccc2c1nc(-c1c(F)cccc1F)n2Cc1c(F)cccc1F`, the EC50 falls from 0.06 µM to 0.04 µM (1.5-fold).

Compared with `O=[N+]([O-])c1cccc2c1nc(-c1c(F)cccc1F)n2Cc1c(F)cccc1F`, `O=Cc1cccc2c1nc(-c1c(F)cccc1F)n2Cc1c(F)cccc1F` is 4.5-fold lower in EC50: 0.45 µM for the first, 0.1 µM for the second. The second is the more potent here.

Compared with `Cc1cccc2c1nc(-c1c(F)cccc1F)n2Cc1ccccc1`, `COc1cccc(F)c1-c1nc2c(N)cccc2n1Cc1c(F)cccc1F` is 3.6-fold higher in EC50: 0.75 µM for the first, 2.71 µM for the second.
